These results are taken from ChEMBL document CHEMBL1208782, “Synthesis and pharmacological validation of a novel series of non-steroidal FXR agonists” (Bioorg Med Chem Lett, 2010).

Data set [1] deals with T1, Thyroid hormone receptor alpha (Homo sapiens) (UniProt P10827).
T1 sequence (whole entry): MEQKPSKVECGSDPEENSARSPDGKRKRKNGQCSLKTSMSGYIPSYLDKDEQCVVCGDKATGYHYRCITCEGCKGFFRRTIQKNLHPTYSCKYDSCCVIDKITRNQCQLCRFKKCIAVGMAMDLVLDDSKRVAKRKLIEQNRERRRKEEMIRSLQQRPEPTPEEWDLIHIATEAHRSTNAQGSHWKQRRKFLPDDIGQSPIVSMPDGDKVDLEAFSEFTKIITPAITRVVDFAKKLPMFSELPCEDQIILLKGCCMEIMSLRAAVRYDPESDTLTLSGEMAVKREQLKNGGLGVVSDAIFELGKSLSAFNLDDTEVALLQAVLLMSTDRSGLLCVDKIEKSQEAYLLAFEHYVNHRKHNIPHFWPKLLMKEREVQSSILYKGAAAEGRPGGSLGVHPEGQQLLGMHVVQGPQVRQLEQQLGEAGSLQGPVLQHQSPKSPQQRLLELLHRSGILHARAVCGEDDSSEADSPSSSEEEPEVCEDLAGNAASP
In words: Agonist activity at TRalpha-LBD expressed in HEK293 cells assessed as Gal4-DBD interaction by cellular mammalian one hybrid assay relative to thyroid. In kind it is functional, cell-based.

Data set [2] addresses T2, Thyroid hormone receptor alpha (Homo sapiens, UniProt P10827).
T2 sequence (P10827 whole entry): T1 sequence (whole entry)
Kind of data set: Agonist activity at TRalpha-LBD expressed in HEK293 cells assessed as Gal4-DBD interaction by cellular mammalian one hybrid assay. In kind it is functional, cell-based.

Data set [3] in a line: Clearance in db/db mouse at 5 mg/kg, po. It counts as ADME, organism-based. On the set-up: dose 5 mg/kg, route oral. Conditions: in vivo. The method in brief: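 Mice received a single dose of 5 mg/kg po or 1 mg/kg iv. Plasma was sampled at 5, 10, 30, 90 and 240 min and the parent compound alone was measured (ng/mL). Clearance (mL/h/kg), Vd (mL/kg) and oral bioavailability were derived from these plasma profiles.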

The nature of data set [4]: Plasma concentration in db/db mouse at 25 mg/kg bid after 4 hrs by LC/MS-MS analysis. In kind it is ADME, organism-based. On the set-up: dose 25 mg/kg. Conditions: read-out: Drug uptake. The method in brief: (§1)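 db/db mice were dosed twice daily for 12 days. Plasma and liver concentrations were determined 4 h and 24 h after the last administration.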
Data set [5] addresses T3, Nuclear receptor subfamily 1 group I member 3 (Homo sapiens, UniProt Q14994).
T3 sequence (Q14994 whole entry): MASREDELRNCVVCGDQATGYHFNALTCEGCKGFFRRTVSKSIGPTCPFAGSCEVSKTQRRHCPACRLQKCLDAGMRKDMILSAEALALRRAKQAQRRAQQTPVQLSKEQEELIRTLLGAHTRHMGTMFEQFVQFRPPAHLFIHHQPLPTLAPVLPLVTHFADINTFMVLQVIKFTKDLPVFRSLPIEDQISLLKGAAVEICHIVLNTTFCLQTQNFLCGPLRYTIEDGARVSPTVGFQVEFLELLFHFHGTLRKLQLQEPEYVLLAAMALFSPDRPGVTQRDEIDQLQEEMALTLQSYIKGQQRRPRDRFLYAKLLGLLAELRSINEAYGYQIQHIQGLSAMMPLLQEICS
Kind of data set: Agonist activity at CAR-LBD expressed in HEK293 cells assessed as Gal4-DBD interaction by cellular mammalian one hybrid assay. It counts as functional, cell-based.

The nature of data set [6]: Drug level in db/db mouse liver at 25 mg/kg bid after 4 hrs by LC/MS-MS analysis. In kind it is ADME, organism-based. On the set-up: dose 25 mg/kg. The note with it: read-out: Drug uptake. The method in brief:
as §1

In data set [7] the target is T4, Retinoic acid receptor RXR-alpha (Homo sapiens, UniProt P19793).
T4 sequence (P19793 whole entry): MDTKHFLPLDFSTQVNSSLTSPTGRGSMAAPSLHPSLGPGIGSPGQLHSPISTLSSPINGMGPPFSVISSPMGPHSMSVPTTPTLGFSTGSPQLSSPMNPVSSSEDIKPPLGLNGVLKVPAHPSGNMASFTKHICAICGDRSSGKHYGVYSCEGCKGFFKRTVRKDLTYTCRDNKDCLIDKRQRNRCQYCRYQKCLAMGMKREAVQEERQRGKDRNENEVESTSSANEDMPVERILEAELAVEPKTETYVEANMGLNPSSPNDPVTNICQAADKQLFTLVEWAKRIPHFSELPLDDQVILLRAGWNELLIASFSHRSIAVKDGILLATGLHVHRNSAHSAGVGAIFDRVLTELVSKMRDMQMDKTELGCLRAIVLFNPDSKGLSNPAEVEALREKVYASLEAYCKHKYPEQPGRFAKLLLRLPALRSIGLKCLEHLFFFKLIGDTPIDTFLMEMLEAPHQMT
In words: Agonist activity at RXRalpha-LBD expressed in HEK293 cells assessed as Gal4-DBD interaction by cellular mammalian one hybrid assay. It counts as functional, cell-based.

Data set [8] in a line: Drug level in db/db mouse bile measured metabolites as glucuronide at 1 mg/kg, iv after 240 mins. Conditions: in vivo, 4 h. It counts as ADME, organism-based. Further details: dose 1 mg/kg, route intravenous.
Data set [9] deals with T5, Progesterone receptor (Homo sapiens) (UniProt P06401).
T5 sequence (whole entry): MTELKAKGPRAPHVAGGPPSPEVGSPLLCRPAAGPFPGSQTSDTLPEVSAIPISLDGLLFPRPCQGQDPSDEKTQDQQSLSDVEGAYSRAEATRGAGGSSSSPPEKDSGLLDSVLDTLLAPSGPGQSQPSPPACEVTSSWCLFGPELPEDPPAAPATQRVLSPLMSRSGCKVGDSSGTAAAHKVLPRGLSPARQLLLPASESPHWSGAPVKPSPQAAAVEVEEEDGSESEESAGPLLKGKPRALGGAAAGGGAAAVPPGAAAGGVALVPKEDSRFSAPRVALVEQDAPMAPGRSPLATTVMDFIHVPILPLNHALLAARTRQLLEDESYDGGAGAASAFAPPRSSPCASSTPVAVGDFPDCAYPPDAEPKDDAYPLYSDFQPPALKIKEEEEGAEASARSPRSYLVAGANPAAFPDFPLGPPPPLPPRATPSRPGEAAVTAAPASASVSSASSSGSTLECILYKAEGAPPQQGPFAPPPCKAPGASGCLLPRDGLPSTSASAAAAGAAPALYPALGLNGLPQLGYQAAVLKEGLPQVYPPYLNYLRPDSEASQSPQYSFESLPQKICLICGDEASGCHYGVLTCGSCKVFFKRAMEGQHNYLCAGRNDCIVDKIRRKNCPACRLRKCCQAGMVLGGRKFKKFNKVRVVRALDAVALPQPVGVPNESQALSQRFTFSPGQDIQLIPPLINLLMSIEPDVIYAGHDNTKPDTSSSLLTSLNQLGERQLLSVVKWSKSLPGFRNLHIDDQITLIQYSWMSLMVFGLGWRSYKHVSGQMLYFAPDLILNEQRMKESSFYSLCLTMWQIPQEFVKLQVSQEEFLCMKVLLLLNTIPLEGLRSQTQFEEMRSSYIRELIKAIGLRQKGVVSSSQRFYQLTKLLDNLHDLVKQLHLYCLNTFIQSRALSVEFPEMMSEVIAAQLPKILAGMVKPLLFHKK
Kind of data set: Agonist activity at progesterone receptor-LBD expressed in HEK293 cells assessed as Gal4-DBD interaction by cellular mammalian one hybrid assay relative to progesterone. It counts as functional, cell-based.

Broadly, the EC50 is the concentration giving half of the maximal effect. Broadly, the CL/F is the apparent clearance, not corrected for the fraction that reaches the circulation. With `CN(Cc1ccc(C(=O)O)cc1)c1ccc(OCc2c(-c3c(Cl)cccc3Cl)noc2C2CC2)nc1C(F)(F)F`, the Efficacy in data set [1] and in [9] was 0% in each case. For the same compound, the concentration giving a half-maximal response (EC50) in [2], in data set [5] and in data set [7] was over 10 µM in each case. In addition, in [3], the apparent clearance (CL/F) was 67.9 mL/min/kg. The concentration at 4 h in data set [4] was found to be 0.344 µM; in [6], 14.8 µM. The Drug uptake in data set [8] was 150 ng/mL.
`CN(Cc1cccc(C(=O)O)c1)c1ccc(OCc2c(-c3c(Cl)cccc3Cl)noc2C2CC2)nc1C(F)(F)F`: the Efficacy in data set [1] and in data set [9] was 0% throughout. Further, the concentration giving a half-maximal response (EC50) in [2], in [5] and in data set [7] was over 10 µM each time.
Consider `CC(C)c1onc(-c2c(Cl)cccc2Cl)c1COc1ccc(N(C)Cc2ccc(C(=O)O)cc2)c(C(F)(F)F)n1`, for which the Efficacy in [1] and in [9] was 0% throughout. For the same compound, the concentration for a half-maximal effect (EC50) in data set [2], in data set [5] and in data set [7] was over 10 µM in each case. The same compound had a CL/F in [3] of 104 mL/min/kg. The concentration at 4 h in data set [4] was determined as 0.512 µM; in data set [6], 10.4 µM. The Drug uptake in data set [8] is 4261 ng/mL.
